From ChEMBL document CHEMBL1944523, “Benzimidazolones: a new class of selective peroxisome proliferator-activated receptor γ (PPARγ) modulators” (J Med Chem, 2011)

What was measured:
[1] = target: T1, Peroxisome proliferator-activated receptor gamma (Homo sapiens, UniProt P37231); assay: Agonist activity at human PPARgamma expressed in COS-1 cells co-expressing with Gal4 by transactivation assay; assay type: functional, cell-based
T1 sequence (P37231 whole entry): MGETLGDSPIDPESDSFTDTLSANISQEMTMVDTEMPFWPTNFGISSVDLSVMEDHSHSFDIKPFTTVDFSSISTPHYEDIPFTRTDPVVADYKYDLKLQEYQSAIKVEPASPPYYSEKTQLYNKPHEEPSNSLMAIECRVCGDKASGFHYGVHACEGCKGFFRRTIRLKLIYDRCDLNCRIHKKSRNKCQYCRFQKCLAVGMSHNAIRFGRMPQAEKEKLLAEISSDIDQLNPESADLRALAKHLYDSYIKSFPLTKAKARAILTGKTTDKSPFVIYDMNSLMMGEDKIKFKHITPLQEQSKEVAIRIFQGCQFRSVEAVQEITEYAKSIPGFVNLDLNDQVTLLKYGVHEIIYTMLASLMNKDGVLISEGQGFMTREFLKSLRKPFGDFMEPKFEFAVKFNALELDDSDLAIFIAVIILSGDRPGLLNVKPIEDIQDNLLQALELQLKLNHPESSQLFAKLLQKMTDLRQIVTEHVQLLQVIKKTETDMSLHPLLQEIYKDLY
Outline: (§1)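 GAL4-PPAR chimeric receptor transactivation in transiently co-transfected COS-1 cells with a GAL4-responsive reporter; potency as EC50 and maximum activation expressed relative to rosiglitazone; triplicate, mean reported.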

[2] = target: T1, Peroxisome proliferator-activated receptor gamma; assay: Partial agonist activity at human PPARgamma LBD assessed as activation of CBP1-453 by HTRF assay; assay type: functional
[3] = target: T2, Peroxisome proliferator-activated receptor alpha (Homo sapiens, UniProt Q07869); assay: Binding affinity to human PPARalpha expressed in COS-1 by scintillation proximity assay
T2 sequence (Q07869 whole entry): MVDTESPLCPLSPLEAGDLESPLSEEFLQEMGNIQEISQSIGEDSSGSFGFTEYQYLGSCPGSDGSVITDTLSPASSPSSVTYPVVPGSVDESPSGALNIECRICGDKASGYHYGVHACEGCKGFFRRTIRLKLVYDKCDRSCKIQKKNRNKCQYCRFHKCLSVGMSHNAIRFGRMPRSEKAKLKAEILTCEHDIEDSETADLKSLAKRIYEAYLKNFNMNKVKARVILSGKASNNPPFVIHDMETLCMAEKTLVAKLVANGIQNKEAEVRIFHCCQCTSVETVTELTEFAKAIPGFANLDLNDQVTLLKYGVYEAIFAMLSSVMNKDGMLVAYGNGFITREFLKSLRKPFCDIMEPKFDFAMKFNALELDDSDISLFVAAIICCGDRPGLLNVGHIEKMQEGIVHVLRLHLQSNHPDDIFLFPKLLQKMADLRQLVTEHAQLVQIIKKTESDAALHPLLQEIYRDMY
Outline: (§2)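 Scintillation proximity binding assay on PPAR receptors giving IC50; mean of three determinations.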

[4] = target: T1, Peroxisome proliferator-activated receptor gamma; assay: Partial agonist activity at human PPARgamma LBD assessed as activation of Src-1 by HTRF assay; assay type: functional
[5] = target: T1, Peroxisome proliferator-activated receptor gamma; assay: Partial agonist activity at human PPARgamma LBD assessed as activation of PBP by HTRF assay; assay type: functional
[6] = target: T1, Peroxisome proliferator-activated receptor gamma; assay: Partial agonist activity at human PPARgamma LBD assessed as activation of PGC1 by HTRF assay; assay type: functional
[7] = target: T3, Peroxisome proliferator-activated receptor delta (Homo sapiens, UniProt Q03181); assay: Binding affinity to PPARdelta by scintillation proximity assay; outline: as §2
T3 sequence (Q03181 whole entry): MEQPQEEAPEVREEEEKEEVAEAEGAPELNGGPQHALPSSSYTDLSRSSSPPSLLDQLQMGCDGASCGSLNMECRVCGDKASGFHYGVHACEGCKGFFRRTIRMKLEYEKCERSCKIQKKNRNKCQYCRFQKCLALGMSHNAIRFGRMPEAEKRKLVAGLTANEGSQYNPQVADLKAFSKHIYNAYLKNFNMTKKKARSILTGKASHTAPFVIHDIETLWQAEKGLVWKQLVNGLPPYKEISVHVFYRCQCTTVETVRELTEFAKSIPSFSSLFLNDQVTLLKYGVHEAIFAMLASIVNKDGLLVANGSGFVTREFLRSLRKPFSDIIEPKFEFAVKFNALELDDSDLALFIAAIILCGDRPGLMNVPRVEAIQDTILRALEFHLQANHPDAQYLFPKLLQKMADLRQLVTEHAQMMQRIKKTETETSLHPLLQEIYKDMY

[8] = target: T1, Peroxisome proliferator-activated receptor gamma; assay: Binding affinity to human PPARgamma by scintillation proximity assay; outline: as §2
[9] = target: T4, Peroxisome proliferator-activated receptor gamma (Homo sapiens) (UniProt P37231); assay: Agonist activity at human PPARgamma expressed in COS-1 cells co-expressing with Gal4 by transactivation assay relative to rosiglitazone; assay type: functional, cell-based; outline: as §1
T4 sequence (whole entry): T1 sequence (P37231 whole entry)

Structure (SMILES)	EC50 [1]	EC50 [2]	IC50 [3]	EC50 [4]	EC50 [5]	EC50 [6]	IC50 [7]	IC50 [8]	Emax [9]
C[C@@H](Oc1cc(Cn2c(=O)n(-c3ccc(C(C)(C)C)cc3)c3ccc(C(F)(F)F)cc32)ccc1Cl)C(=O)O	135 nM	480 nM	> 50000 nM	> 50000 nM	440 nM	460 nM	> 50000 nM	161 nM	15%
COc1ccc2c(-n3c(=O)n(Cc4ccc(Cl)c(O[C@H](C)C(=O)O)c4)c4cc(C(F)(F)F)ccc43)noc2c1	103 nM		> 50000 nM				> 50000 nM	4.1 nM	28%
COc1ccc2c(-n3c(=O)n(Cc4cccc([C@@]5(C)OC(O)=NC5=O)c4)c4cc(C(F)(F)F)ccc43)noc2c1	237 nM		> 50000 nM				> 50000 nM	93 nM	
CC[C@@H](Oc1cccc(Cn2c(=O)n(-c3noc4cc(OC)ccc34)c3ccc(C(F)(F)F)cc32)c1)C(=O)O			> 50000 nM				> 50000 nM	3660 nM	
C[C@@H](Oc1cc(Cn2c(=O)n(-c3noc4ccc(Cl)cc34)c3ccc(C(F)(F)F)cc32)ccc1Cl)C(=O)O	120 nM		> 50000 nM				> 50000 nM	35.4 nM	36%
COc1ccc2c(-n3c(=O)n(Cc4ccc(Cl)c(O[C@H](C)C(=O)O)c4)c4cc(OC(F)(F)F)ccc43)noc2c1	11.4 nM		> 50000 nM				> 50000 nM	3.2 nM	39%
Cc1ccc2c(-n3c(=O)n(Cc4ccc(Cl)c(O[C@H](C)C(=O)O)c4)c4cc(C(F)(F)F)ccc43)noc2c1	77.5 nM		> 50000 nM				> 50000 nM	14.2 nM	37%
COc1ccc2c(-n3c(=O)n(Cc4cc([C@@]5(C)OC(=O)NC5=O)ccc4Cl)c4cc(C(F)(F)F)ccc43)noc2c1	17 nM		> 50000 nM				> 50000 nM	7.7 nM	28%
COc1ccc2c(-n3c(=O)n(Cc4cccc([C@@]5(C)OC(=O)NC5=O)c4)c4cc(C(F)(F)F)ccc43)noc2c1									45%
C[C@@H](Oc1cc(Cn2c(=O)n(-c3nc4ccc(Cl)cc4s3)c3ccc(C(F)(F)F)cc32)ccc1Cl)C(=O)O			> 50000 nM				> 50000 nM	1370 nM	
COc1ccc2c(-n3c(=O)n(Cc4cccc(O[C@H](C)C(=O)O)c4)c4cc(C(F)(F)F)ccc43)noc2c1			> 50000 nM				> 50000 nM	924 nM	
CN(CCOc1ccc(C[C@H](OCC(F)(F)F)C(=O)O)cc1)c1nc2ccccc2o1		1 nM		2 nM	1 nM	1 nM			
COc1ccc2c(-n3c(=O)n(Cc4ccc([C@@]5(C)OC(=O)NC5=O)cc4)c4cc(C(F)(F)F)ccc43)noc2c1			> 50000 nM				> 50000 nM	2180 nM	
COc1ccc2c(-n3c(=O)n(Cc4ccc(Cl)c(O[C@@H](C)C(=O)O)c4)c4cc(C(F)(F)F)ccc43)noc2c1	3000 nM		> 50000 nM				> 50000 nM	66 nM	4%
COc1ccc2c(-n3c(=O)n(Cc4ccc(Cl)c(O[C@H](C)C(=O)O)c4)c4ccc(C(F)(F)F)cc43)noc2c1	83 nM		> 50000 nM				> 50000 nM	2.3 nM	43%
COc1ccc2c(-n3c(=O)n(Cc4cc(O[C@H](C)C(=O)O)ccc4Cl)c4cc(C(F)(F)F)ccc43)noc2c1	102 nM		> 50000 nM				> 50000 nM	9.1 nM	26%
Cc1c(C(=O)c2ccc(Cl)cc2)c2ccc(OC(F)(F)F)cc2n1Cc1cccc(O[C@H](C)C(=O)O)c1		6 nM		> 50000 nM	5 nM	5 nM			
C[C@@H](Oc1cc(Cn2c(=O)n(C(=O)c3ccc(Cl)cc3)c3ccc(C(F)(F)F)cc32)ccc1Cl)C(=O)O	489 nM		> 50000 nM				> 50000 nM	255 nM	21%
COc1ccc2c(-n3c(=O)n(-c4cccc([C@@]5(C)OC(=O)NC5=O)c4)c4cc(C(F)(F)F)ccc43)noc2c1			> 50000 nM				> 50000 nM	6930 nM	
C[C@@H](Oc1cc(Cn2c(=O)n(Cc3ccc(Cl)cc3)c3ccc(C(F)(F)F)cc32)ccc1Cl)C(=O)O	3000 nM		> 50000 nM				> 50000 nM	4800 nM	17%
Cc1cccc2c(-n3c(=O)n(Cc4ccc(Cl)c(O[C@H](C)C(=O)O)c4)c4cc(C(F)(F)F)ccc43)noc12	4.1 nM		> 50000 nM				> 50000 nM	9.2 nM	25%
Cc1c(C(=O)c2ccc(Cl)cc2)c2ccc(OC(F)(F)F)cc2n1Cc1cccc(O[C@@H](C(=O)O)C(C)C)c1		7 nM		9 nM	6 nM	5 nM			
COc1ccc2c(-n3c(=O)n(Cc4ccc(Cl)c(O[C@H](C)C(=O)O)c4)c4ccc(OC(F)(F)F)cc43)noc2c1	13.2 nM		> 50000 nM				> 50000 nM	4.1 nM	31%
Cc1ccc2onc(-n3c(=O)n(Cc4ccc(Cl)c(O[C@H](C)C(=O)O)c4)c4cc(C(F)(F)F)ccc43)c2c1	3000 nM		> 50000 nM				> 50000 nM	11.2 nM	53%
COc1ccc2c(-n3c(=O)n(Cc4ccccc4[C@@]4(C)OC(=O)NC4=O)c4cc(C(F)(F)F)ccc43)noc2c1			> 50000 nM				> 50000 nM	6630 nM	
